# Laboratory results from ChEMBL document CHEMBL2069233, “New hypotheses for the binding mode of 4- and 7-substituted indazoles in the active site of neuronal nitric oxide synthase” (Bioorg Med Chem, 2012).
# Tests used:
# [1] = molecular target: Nitric oxide synthase 1 (Rattus norvegicus) (UniProt P29476); test: Inhibition of nNOS in rat cerebellum homogenates assessed as reduction in conversion of L-[3H]arginine to L-[3H]citrulline at 100 uM; type: tissue-based
# Nitric oxide synthase 1 = Nitric oxide synthase 1 (Rattus norvegicus, UniProt P29476); test: Inhibition of nNOS in rat cerebellum homogenates assessed as reduction in conversion of L-[3H]arginine to L-[3H]citrulline; type: tissue-based
# Outline: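 Rat cerebellum homogenate as nNOS source; L-[3H]arginine to L-[3H]citrulline conversion with 1 mM CaCl2, 200 μM β-NADPH, 0.88 μM L-arginine plus 0.12 μM L-[3H]arginine, 15 min at 37 °C. Compounds in DMSO 0.4%, tested at 0.01, 0.1, 1, 10 and 100 μM. IC50 taken from inhibition curves, mean ± sem over 3–7 experiments.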
# Chain of Nitric oxide synthase 1 (Rattus norvegicus) (P29476 whole entry): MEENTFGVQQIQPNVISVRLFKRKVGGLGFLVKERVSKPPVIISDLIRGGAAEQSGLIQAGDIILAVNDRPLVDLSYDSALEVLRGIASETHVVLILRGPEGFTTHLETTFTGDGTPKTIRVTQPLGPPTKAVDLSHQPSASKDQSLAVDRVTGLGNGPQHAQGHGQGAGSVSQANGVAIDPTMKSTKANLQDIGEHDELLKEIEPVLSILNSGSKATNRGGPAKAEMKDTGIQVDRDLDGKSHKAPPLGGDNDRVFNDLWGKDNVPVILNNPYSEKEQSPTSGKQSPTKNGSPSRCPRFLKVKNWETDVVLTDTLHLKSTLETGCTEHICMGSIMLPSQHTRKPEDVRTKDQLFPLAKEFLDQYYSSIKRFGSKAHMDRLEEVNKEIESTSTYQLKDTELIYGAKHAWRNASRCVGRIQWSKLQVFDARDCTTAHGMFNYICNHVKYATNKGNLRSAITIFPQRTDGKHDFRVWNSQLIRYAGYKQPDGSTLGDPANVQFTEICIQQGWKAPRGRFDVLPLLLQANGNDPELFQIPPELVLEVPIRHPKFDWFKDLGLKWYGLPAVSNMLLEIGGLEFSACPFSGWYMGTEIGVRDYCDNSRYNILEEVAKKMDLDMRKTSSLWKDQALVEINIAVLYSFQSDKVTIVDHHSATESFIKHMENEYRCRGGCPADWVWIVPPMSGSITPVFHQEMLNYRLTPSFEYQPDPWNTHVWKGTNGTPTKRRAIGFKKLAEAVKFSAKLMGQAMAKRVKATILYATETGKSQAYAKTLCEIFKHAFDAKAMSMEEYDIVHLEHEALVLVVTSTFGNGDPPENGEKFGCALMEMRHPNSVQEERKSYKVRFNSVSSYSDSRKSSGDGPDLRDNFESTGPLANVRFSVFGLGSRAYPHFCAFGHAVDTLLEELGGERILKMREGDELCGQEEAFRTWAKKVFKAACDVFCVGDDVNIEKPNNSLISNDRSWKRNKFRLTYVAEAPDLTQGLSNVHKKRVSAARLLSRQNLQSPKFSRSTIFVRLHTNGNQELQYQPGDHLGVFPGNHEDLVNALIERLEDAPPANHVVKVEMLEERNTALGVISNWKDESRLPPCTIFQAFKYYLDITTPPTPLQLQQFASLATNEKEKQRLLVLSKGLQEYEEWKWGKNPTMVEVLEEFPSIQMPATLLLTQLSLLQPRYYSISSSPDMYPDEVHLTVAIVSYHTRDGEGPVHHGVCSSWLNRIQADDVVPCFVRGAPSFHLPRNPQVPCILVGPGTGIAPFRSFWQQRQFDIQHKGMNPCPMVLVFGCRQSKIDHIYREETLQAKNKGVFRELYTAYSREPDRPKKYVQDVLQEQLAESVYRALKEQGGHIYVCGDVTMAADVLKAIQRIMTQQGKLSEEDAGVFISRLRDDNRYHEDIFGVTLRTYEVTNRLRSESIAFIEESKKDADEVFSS
# Chain of Nitric oxide synthase 1 (P29476 whole entry): as above
inhibition [1] [%],IC50 (Nitric oxide synthase 1) [µM],SMILES
19,> 100,Cn1cc2c(Br)cccc2n1
61,72.5,CCn1ncc2c(Br)cccc21
63,42.5,N#Cc1cccc2[nH]ncc12
75,28.2,Cn1ncc2c(Br)cccc21
86,10.6,Cn1ncc2c([N+](=O)[O-])cccc21
0,> 100,CCn1cc2c(Br)cccc2n1
34,> 100,Cn1cc2c([N+](=O)[O-])cccc2n1
67,51.7,CCn1ncc2c([N+](=O)[O-])cccc21
34,> 100,CCn1cc2c([N+](=O)[O-])cccc2n1
